# Activity calls are given as the source filed them. The rule behind the calls is not given here.
# What was measured:
# Assay type in all cases: functional, cell-based
# [1] = biological target: T1, Adenosine receptor A1 (Homo sapiens) (UniProt P30542); assay: Agonist activity at human A1 receptor expressed in CHO cells assessed as enhancement of R-PIA mediated ERK1/2 phosphorylation at 10 uM after 5 mins by Alpha-Screen assay
# T1 sequence (whole entry): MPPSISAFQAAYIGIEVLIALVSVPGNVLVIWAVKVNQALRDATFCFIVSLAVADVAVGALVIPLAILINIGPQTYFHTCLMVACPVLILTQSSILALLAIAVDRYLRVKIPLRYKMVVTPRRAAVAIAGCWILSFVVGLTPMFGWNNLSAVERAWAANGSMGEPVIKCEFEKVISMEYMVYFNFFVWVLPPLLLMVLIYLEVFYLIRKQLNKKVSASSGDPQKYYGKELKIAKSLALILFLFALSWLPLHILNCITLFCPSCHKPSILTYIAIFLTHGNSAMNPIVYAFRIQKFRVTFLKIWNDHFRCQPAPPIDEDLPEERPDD
# Outline: (§1)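 Flp-In CHO cells stably expressing human A1R, 30000/well, serum-starved overnight, then 1 U/mL ADA for 30 min. Test compound (3 or 10 μM) added 5 min before an EC50 concentration of R-PIA (determined same day), then a further 5 min at 37 °C. pERK1/2 read by SureFire AlphaScreen. Mean of two to three experiments in triplicate.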
# [2] = biological target: T1, Adenosine receptor A1 (Homo sapiens); assay: Agonist activity at human A1 receptor expressed in CHO cells assessed as enhancement of R-PIA mediated ERK1/2 phosphorylation at 3 uM after 5 mins by Alpha-Screen assay; outline: as §1
# [3] = biological target: T1, Adenosine receptor A1 (Homo sapiens); assay: Agonist activity at human A1 receptor expressed in CHO cells assessed as stimulation of ERK1/2 phosphorylation at 3 to 10 uM after 5 mins by Alpha-Screen assay
# Outline: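 Flp-In CHO cells stably expressing human A1R, serum-starved overnight and pretreated with 1 U/mL ADA for 30 min. Compound (3 and 10 μM) applied alone, 5 min at 37 °C. Intrinsic agonism measured as ERK1/2 phosphorylation by SureFire AlphaScreen, with 3% FBS as positive control. Two to three experiments in triplicate.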
# [4] = biological target: T1, Adenosine receptor A1 (Homo sapiens); assay: Positive allosteric modulation at human A1 receptor expressed in CHO cells assessed as enhancement of R-PIA-mediated inhibition of forskolin-stimulated cAMP accumulation after 30 mins by Alpha-Screen assay
# Outline: (§2)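 Serum-starved CHO-FlpIn hA1R cells were preincubated 30 min in phenol red-free DMEM with 0.1% BSA, 1 U/mL ADA and 500 μM IBMX. They were then treated with 10 μM forskolin plus R-PIA and/or modulator for 30 min at 37 °C, and cAMP was read by AlphaScreen. Data were normalized to 10 μM forskolin and fitted to an operational model of allosterism. Three experiments in duplicate.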
# [5] = biological target: T1, Adenosine receptor A1 (Homo sapiens); assay: Positive allosteric modulation at human A1 receptor expressed in CHO cells assessed as inhibition of forskolin-stimulated cAMP accumulation after 30 mins by Alpha-Screen assay; outline: as §2
Activity [1] [%],Activity [2] [%],Activity [3],Activity [4],Activity [5],SMILES
84,84,–,–,–,Cc1sc(N)c(C(=O)c2cccc(C(F)(F)F)c2)c1-c1cc(C(F)(F)F)cc(C(F)(F)F)c1
94,94,Active,Active,–,Cc1sc(N)c(C(=O)c2ccc(Cl)cc2)c1-c1cccc(C(F)(F)F)c1
83,85,–,–,–,Cc1ccc(C(=O)c2c(-c3cccc(C(F)(F)F)c3)csc2N)cc1
88,88,–,–,–,Nc1scc(-c2cccc(C(F)(F)F)c2)c1C(=O)c1ccc(Cl)c(Cl)c1
86,90,–,–,–,Cc1sc(N)c(C(=O)c2cccc(C(F)(F)F)c2)c1-c1cccc(C(F)(F)F)c1
84,90,–,–,–,Nc1scc(-c2cc(C(F)(F)F)cc(C(F)(F)F)c2)c1C(=O)c1cccc(C(F)(F)F)c1
84,78,–,–,–,Cc1sc(N)c(C(=O)c2ccc(Cl)c(Cl)c2)c1-c1cc(C(F)(F)F)cc(C(F)(F)F)c1
87,86,–,–,–,Cc1ccc(C(=O)c2c(-c3cc(C(F)(F)F)cc(C(F)(F)F)c3)csc2N)cc1
75,73,–,–,–,Cc1sc(N)c(C(=O)c2ccc(Cl)c(Cl)c2)c1-c1cccc(C(F)(F)F)c1
73,77,Active,Active,Active,Cc1sc(N)c(C(=O)c2ccccc2)c1-c1cccc(C(F)(F)F)c1
95,83,–,–,–,Cc1sc(N)c(C(=O)c2ccccc2)c1-c1cc(C(F)(F)F)cc(C(F)(F)F)c1
90,90,–,–,–,Nc1scc(-c2cc(C(F)(F)F)cc(C(F)(F)F)c2)c1C(=O)c1ccc(Cl)c(Cl)c1
94,93,–,–,–,Nc1scc(-c2cccc(C(F)(F)F)c2)c1C(=O)c1cccc(C(F)(F)F)c1
80,92,–,–,–,Cc1ccc(C(=O)c2c(N)sc(C)c2-c2cc(C(F)(F)F)cc(C(F)(F)F)c2)cc1
88,84,–,–,–,Cc1sc(N)c(C(=O)c2ccc(Cl)cc2)c1-c1cc(C(F)(F)F)cc(C(F)(F)F)c1
90,86,–,–,–,Cc1ccc(C(=O)c2c(N)sc(C)c2-c2cccc(C(F)(F)F)c2)cc1
